Measured values from different studies.
Protocols differ between the studies behind these lines.
Target: MAP/microtubule affinity-regulating kinase 3 (MARK3, Homo sapiens, UniProt P27448)

| SMILES | read-out | technique | tested at | remaining binding |
| --- | --- | --- | --- | --- |
| O=C(c1ccc(Nc2ncc(Cl)c(-c3ccc(Cl)s3)n2)cc1)N1CCC(N2CCCC2)CC1 | binding | competition with immobilised ligand | 1 µM | 100% |
| CCN1CCN(Cc2ccc(C(=O)Nc3ccc(C)c(Oc4ccc5c(c4)CC(=O)N5)c3)cc2C(F)(F)F)CC1 | binding | competition with immobilised ligand | 1 µM | 100% |
| CC1CCCN1c1nccc(-c2cnn3ncccc23)n1 (stereo not drawn) | binding |  | 1 µM | 100% |
| Cc1noc([C@H]2C[C@@H](c3ccc(C(F)(F)F)cc3)CN(C(=O)N3CCS(=O)(=O)C3)C2)n1 | cell-free assay | competition with immobilised ligand | 1 µM | 100% |
| O=C(Nc1c[nH]nc1C(=O)NC1CCNCC1)c1cc(F)cc(F)c1 | binding | competition with immobilised ligand | 1 µM | 100% |
| Cc1cnn2ncc(-c3ccnc(N(C)C)n3)c2c1 | binding |  | 1 µM | 82% |
| Nc1ncc2c(n1)-c1c([nH]c3ccc(C#CC4CC4)cc13)CCCC2 | binding | competition with immobilised ligand | 1 µM | 97% |
| C[C@@H]1CCN(c2nccc(-c3cnn4ncccc34)n2)C1 | binding |  | 1 µM | 100% |
| C[C@@H]1CN(c2ccc3ncc(-c4ccc5[nH]nc(C6CC6)c5c4)n3n2)C[C@H](C)O1 | binding | competition with immobilised ligand | 50 nM | 100% |
| N[C@H]1CCN(c2nccc(-c3cnn4ncccc34)n2)C1 | binding |  | 1 µM | 57% |
| COc1cc(-c2cn(C3CCc4ccccc4N(CC(F)(F)F)C3=O)nn2)ccc1-n1ccc(C)n1 (stereo not drawn) | cell-free assay | competition with immobilised ligand | 1 µM | 100% |
| O=C(NCCCN1CCOCC1)c1ccc(Nc2nccc(-c3cc4ccccc4s3)n2)cc1 | binding | competition with immobilised ligand | 1 µM | 100% |
| COc1cnc(Nc2cccc(S(N)(=O)=O)c2)nc1N1CCN(c2ccccc2)C(=O)C1 | binding | competition with immobilised ligand | 1 µM | 92% |
| Cc1c(C(=O)O)cc(-c2ccc(C3CCNCC3)cc2)c2ccc(-c3ccc(C(F)(F)F)cc3)cc12 | binding | competition with immobilised ligand | 1 µM | 100% |
| c1cncc(-c2cccc(Nc3nccc(NC4CCCCC4)n3)c2)c1 | binding | competition with immobilised ligand | 10 µM | 99% |
| C[C@@H]1CN(c2cc(-c3nn(C)c4ccc(OC5(C)CC5)cc34)ncn2)C[C@H](C)O1 | cell-free assay | competition with immobilised ligand | 1 µM | 100% |
| COc1ccnn2ncc(-c3ccnc(N(C)C)n3)c12 | binding |  | 1 µM | 44% |
| CNC(=O)[C@@H]1CC[C@@H](n2c(-c3ccc4cnccc4c3)nc3ccc(C(=O)NCc4cccc(C(N)=O)c4)cc32)C1 | binding | competition with immobilised ligand | 1 µM | 59% |
| C[C@H](c1ccc(F)cc1)N(Cc1cccc(C(=O)O)c1)C(=O)c1cnc2ccccc2c1 | cell-free assay | competition with immobilised ligand | 1 µM | 100% |
| C[C@@H](c1ccc(-n2cnc3c(N)ncnc32)cc1)N1CCc2nn(C)c(Cc3ccccc3)c2C1=O | binding | competition with immobilised ligand | 0.1 µM | 93% |
| O=C(NCc1ncc(C(F)(F)F)cc1Cl)c1ccc2c(c1)C1(CCS(=O)(=O)CC1)[C@H](C1CC1)N2S(=O)(=O)c1ccc(F)cc1 | cell-free assay | competition with immobilised ligand | 1 µM | 89% |
| CN(CCCC(F)(F)F)c1nccc(-c2cnn3ncccc23)n1 | binding |  | 1 µM | 100% |
| O=C(O)[C@H]1[C@H](Cn2nnc3ccccc3c2=O)CC[C@@H]1C(=O)c1ccc(OCCC2CCOCC2)cc1 | cell-free assay | competition with immobilised ligand | 1 µM | 100% |
| Cc1cnc(Nc2ccc(C(=O)N3CCC(N4CCCC4)CC3)cc2)nc1-c1cc2ccccc2s1 | binding | competition with immobilised ligand | 1 µM | 100% |
